Activity calls are given as the source filed them. The rule behind the calls is not given here.
Assays:
HepG2 = test: Cytotoxicity against human HepG2 cells after 24 hrs by MTS-PMS assay; format: functional; conditions: HepG2, 24 h, read-out: LD50 (the source's name)
Procedure, shortened: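 Hep G2 cells (2 × 10⁴ per well) in IMDM with 10% FCS exposed to compound titrated 0.001–100 μM for 24 h at 37 °C; living cells counted by MTS/PMS assay; LD₅₀ reported as mean of at least two independent assays with standard deviation.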

[1] = biological target: T1, Indoleamine 2,3-dioxygenase 1 (Homo sapiens, UniProt P14902); test: Inhibition of human IDO1 transfected in HEK293 clone 6 cells by HPLC analysis; format: cell-based
Target sequence in this assay (P14902 whole entry, looked up): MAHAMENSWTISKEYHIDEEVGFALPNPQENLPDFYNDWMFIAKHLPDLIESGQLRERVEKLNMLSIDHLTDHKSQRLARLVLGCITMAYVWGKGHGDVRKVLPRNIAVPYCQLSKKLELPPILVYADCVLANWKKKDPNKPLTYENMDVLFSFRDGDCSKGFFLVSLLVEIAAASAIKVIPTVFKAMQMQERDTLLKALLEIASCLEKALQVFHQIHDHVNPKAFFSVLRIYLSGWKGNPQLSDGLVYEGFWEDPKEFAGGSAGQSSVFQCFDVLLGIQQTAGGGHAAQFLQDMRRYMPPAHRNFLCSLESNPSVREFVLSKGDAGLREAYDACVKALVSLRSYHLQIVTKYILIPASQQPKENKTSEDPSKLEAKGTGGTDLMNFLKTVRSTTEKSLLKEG

[2] = biological target: Tryptophan 2,3-dioxygenase (Mus musculus, UniProt P48776); test: Inhibition of mouse TDO in P815 clone 12 cells by HPLC analysis; format: cell-based
[3] = biological target: Indoleamine 2,3-dioxygenase 1 (Mus musculus, UniProt P28776); test: Inhibition of mouse IDO1 in P815 clone 6 cells by HPLC analysis; format: cell-based
Procedure, shortened: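 Murine mastocytoma P815 stably transfected cells were used: P815-mIDO1 clone 6 for mouse IDO1 and P815B-hIDO1 clone 6 for human IDO1. Cells with inhibitor were incubated at 37 °C until under 50% of tryptophan was consumed, as tracked in control wells by pDMAB absorbance at 480 nm. Supernatant was TCA-precipitated, and tryptophan and kynurenine were quantified by C18 HPLC. Values are the mean of ≥2 independent assays.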

[4] = Dissociation constant, pKa of the compound at pH 11 to 12 by spectrophotometric analysis; format: physicochemical
[5] = biological target: Tryptophan 2,3-dioxygenase (Homo sapiens, UniProt P48775); test: Inhibition of human TDO transfected in mouse P815B clone 19 cells by HPLC analysis; format: cell-based
physchem = conditions: pH 2
[6] = biological target: T1, Indoleamine 2,3-dioxygenase 1; test: Inhibition of human recombinant N-terminal His-tagged IDO1 (Ala2 to Gly403) overexpressed in Escherichia coli BL21 at pH 6.5 after 60 mins by HPLC analysis
Target sequence in this assay (P14902 whole entry): as the sequence (P14902 whole entry, looked up) above

[7] = biological target: T1, Indoleamine 2,3-dioxygenase 1; test: Inhibition of human IDO1 transfected in mouse P815B clone-6 cells by HPLC analysis; format: cell-based
Target sequence in this assay (P14902 whole entry): as the sequence (P14902 whole entry, looked up) above

[8] = biological target: T1, Indoleamine 2,3-dioxygenase 1; conditions: at 1 mM
Target sequence in this assay (P14902 whole entry, looked up): as above

Sequence of Tryptophan 2,3-dioxygenase (Mus musculus, UniProt P48776) (P48776 whole entry): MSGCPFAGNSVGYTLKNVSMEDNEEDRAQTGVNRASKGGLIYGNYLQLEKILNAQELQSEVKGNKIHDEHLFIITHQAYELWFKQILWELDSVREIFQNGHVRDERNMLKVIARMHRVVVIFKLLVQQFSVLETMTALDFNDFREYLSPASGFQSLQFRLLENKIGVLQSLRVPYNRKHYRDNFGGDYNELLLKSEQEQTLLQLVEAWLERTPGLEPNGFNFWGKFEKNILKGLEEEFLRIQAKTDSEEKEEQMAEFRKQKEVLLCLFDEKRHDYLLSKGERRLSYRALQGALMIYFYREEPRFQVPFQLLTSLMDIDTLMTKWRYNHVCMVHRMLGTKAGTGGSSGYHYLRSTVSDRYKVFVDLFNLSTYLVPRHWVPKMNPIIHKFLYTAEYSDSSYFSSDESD
Sequence of Tryptophan 2,3-dioxygenase (Homo sapiens, UniProt P48775) (P48775 whole entry): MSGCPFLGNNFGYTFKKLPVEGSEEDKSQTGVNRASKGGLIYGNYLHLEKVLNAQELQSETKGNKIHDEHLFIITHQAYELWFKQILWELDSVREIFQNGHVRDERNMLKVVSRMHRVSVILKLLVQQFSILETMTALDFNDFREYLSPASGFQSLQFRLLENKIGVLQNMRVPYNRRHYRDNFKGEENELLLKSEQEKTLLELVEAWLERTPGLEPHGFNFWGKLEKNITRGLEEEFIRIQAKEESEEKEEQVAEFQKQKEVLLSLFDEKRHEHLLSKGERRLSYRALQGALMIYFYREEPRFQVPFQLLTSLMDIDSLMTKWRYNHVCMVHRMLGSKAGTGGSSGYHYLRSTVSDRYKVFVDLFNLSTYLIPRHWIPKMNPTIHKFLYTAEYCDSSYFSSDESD
Sequence of Indoleamine 2,3-dioxygenase 1 (Mus musculus, UniProt P28776) (P28776 whole entry): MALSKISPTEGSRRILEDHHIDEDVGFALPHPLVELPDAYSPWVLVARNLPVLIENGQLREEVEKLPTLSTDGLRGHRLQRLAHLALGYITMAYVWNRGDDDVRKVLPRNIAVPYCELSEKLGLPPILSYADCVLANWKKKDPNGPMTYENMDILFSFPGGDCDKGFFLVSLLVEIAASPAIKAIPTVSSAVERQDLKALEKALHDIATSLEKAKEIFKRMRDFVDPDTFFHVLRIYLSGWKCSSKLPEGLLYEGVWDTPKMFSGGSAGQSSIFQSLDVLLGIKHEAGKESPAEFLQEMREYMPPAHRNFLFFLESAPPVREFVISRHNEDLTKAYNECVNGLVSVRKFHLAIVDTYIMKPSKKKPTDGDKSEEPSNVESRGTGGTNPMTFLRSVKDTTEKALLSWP

c1ccc(-c2cnn[nH]2)cc1
CC50 (HepG2): > 100 µM | inhibition [1]: Active | IC50 [2]: > 100 µM | IC50 [3]: 0.18 µM | pKa [4]: 0.4 | IC50 [5]: > 100 µM | pKa (physchem): 8.62

Fc1cccc(-c2c[nH]nn2)c1
CC50 (HepG2): > 100 µM | inhibition [1]: Active | IC50 [6]: 47 µM | IC50 [2]: > 100 µM | IC50 [3]: 1.1 µM | IC50 [5]: > 100 µM | pKa (physchem): 8.38 | IC50 [7]: > 100 µM

c1ccc(-c2nc[nH]n2)cc1
inhibition [8]: inactive | pKa [4]: 2.05 | pKa (physchem): 9.29

Clc1ccc(Cl)c(-c2c[nH]nn2)c1
CC50 (HepG2): > 100 µM | inhibition [1]: Active | IC50 [6]: 6.4 µM | IC50 [2]: > 100 µM | IC50 [3]: 0.15 µM | IC50 [5]: > 100 µM | pKa (physchem): 8.17 | IC50 [7]: 34 µM

Clc1cccc(-c2c[nH]nn2)c1Cl
CC50 (HepG2): > 100 µM | inhibition [1]: Active | IC50 [6]: 23 µM | IC50 [2]: > 100 µM | IC50 [3]: 1.7 µM | IC50 [5]: > 100 µM | pKa (physchem): 8.06 | IC50 [7]: > 100 µM

c1nc[nH]n1 [1,2,4-TRIAZOLE]
pKa [4]: 2.19 | pKa (physchem): 10.3

Fc1cc(-c2c[nH]nn2)ccn1
CC50 (HepG2): > 100 µM | inhibition [1]: Active | IC50 [6]: 7.4 µM | IC50 [2]: > 100 µM | IC50 [3]: 0.12 µM | IC50 [5]: > 100 µM | pKa (physchem): 7.59 | IC50 [7]: 7 µM

c1cncc(-c2c[nH]nn2)c1
IC50 [6]: 1000 µM | pKa (physchem): 8.14

Clc1cc(-c2c[nH]nn2)ccn1
CC50 (HepG2): > 100 µM | inhibition [1]: Active | IC50 [6]: 2.8 µM | IC50 [2]: > 100 µM | IC50 [3]: 0.06 µM | IC50 [5]: > 100 µM | pKa (physchem): 7.6 | IC50 [7]: 3.5 µM

Cc1[nH]nnc1-c1ccccc1
inhibition [8]: inactive | pKa (physchem): 9.11

c1c[nH]nn1
pKa [4]: 1.17 | pKa (physchem): 9.26

c1ccc(-c2nnn[nH]2)cc1
inhibition [8]: inactive | pKa (physchem): 4.53

Clc1ccccc1-c1c[nH]nn1
IC50 [6]: 32 µM | IC50 [2]: > 100 µM | IC50 [3]: 1.5 µM | IC50 [5]: > 100 µM | pKa (physchem): 8.5 | IC50 [7]: > 100 µM

c1ccc(-c2c[nH]cn2)cc1
pKa [4]: 6.1 | pKa (physchem): 13.4

COc1ccccc1-c1c[nH]nn1
CC50 (HepG2): > 100 µM | inhibition [1]: Active | inhibition [8]: inactive | IC50 [2]: > 100 µM | IC50 [3]: 20 µM | IC50 [5]: > 100 µM | pKa (physchem): 8.99 | IC50 [7]: > 100 µM

Clc1ccc(-c2c[nH]nn2)cc1
IC50 [6]: 530 µM | pKa (physchem): 8.46

Clc1cccc(-c2c[nH]nn2)c1
CC50 (HepG2): > 100 µM | inhibition [1]: Active | IC50 [6]: 1.2 µM | IC50 [2]: > 100 µM | IC50 [3]: 0.02 µM | IC50 [5]: > 100 µM | pKa (physchem): 8.32 | IC50 [7]: 0.62 µM

Reference: ChEMBL document CHEMBL2146377, “Rational design of 4-aryl-1,2,3-triazoles for indoleamine 2,3-dioxygenase 1 inhibition” (J Med Chem, 2012)
